Screens as filed in PubChem.
MPTP block – blocks calcium-induced mitochondrial swelling. isolated mouse mitochondria, Ca2+ swelling absorbance, 30 min. AID 602449. inhibition, % at 10 µM. hit rate 1.4% among 360,000;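 active = inhibition of 50% or more, scaled per plate between neutral and stimulator controls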
iPSC survival up – hiPSC single-cell survival enhancement | ATPlite luminescence; 100% = ROCK inhibitor wells, 0% = DMSO | survival enhancement, % at 20 µM | hit rate 0.044% among 360,000 | AID 602274; in the data active = survival enhancement above about 18%;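 note: cells exposed to compounds for 16 hours before the ATP read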
UBC13 inh – blocks human UBC13 polyubiquitin chain formation; P61088; TR-FRET; inhibition, % at 20 µM; hit rate 0.47% among 330,000; AID 485273; in the data active = inhibition above about 45%, passing the limit was not always enough
Target sequence (P61088 whole entry, looked up): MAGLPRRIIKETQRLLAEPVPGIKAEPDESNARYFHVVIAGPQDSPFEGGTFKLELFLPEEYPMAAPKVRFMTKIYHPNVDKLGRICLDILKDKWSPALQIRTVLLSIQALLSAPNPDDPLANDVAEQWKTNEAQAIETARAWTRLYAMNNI
Apaf-1 inh – inhibitors of human Apaf-1 apoptosome; O14727; reconstituted apoptosome caspase-3 activity, DEVD-Rh110 fluorescence; inhibition, % at 20 µM; hit rate 0.71% among 330,000; active = inhibition of at least 40% at 20 µM
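Medium: Hepes buffer, pH 7.5 / System: biochemical Apaf-1 apoptosome reconstitution / Measured by: Rh110 fluorescence, excitation 480 nm, emission 540 nm / Times: compound with Apaf-1, dATP, procaspase-3 30 min, then 50 min reaction, room temperature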
MIN6 prolif – induces beta-cell replication in MIN6 cells; MIN6 cells proliferation, ATPlite luminescence, 48 h; cells starved in 0.2% serum; 100% = growth in 10% serum; proliferation, % at 10 µM; hit rate 0.29% among 330,000; AID 2380;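 active = compounds whose signal lies at least 3.5 SD above the mean of all wells on their plate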
Granule exo inh – lytic granule exocytosis inhibition; inhibition, % at 10 µM; TALL-104 LAMP-1 surface exposure, flow cytometry; cells stimulated with thapsigargin and PMA; AID 651702; hit rate 0.66% among 360,000;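 active = inhibition above about 55%, limit read from the data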
Rh123 counter – membrane potential counter-screen of mitochondrial pore inhibitors; isolated mitochondria, Rhodamine 123 fluorescence; hit rate 78% among 5,000; inhibition, % at 10 µM; shares compounds with MPTP block; AID 624504; in the data active = inhibition above about 22%
MPTP abs DR – MPTP inhibition, dose response swelling confirmation; IC50, µM; isolated mitochondria swelling, absorbance; hit rate 58% among 780; shares compounds with MPTP block; in the data active = IC50 below about 20 µM
MPTP cs DR – counter-screen for mitochondrial permeability transition pore inhibitors, dose response; shares compounds with MPTP block; isolated mitochondria counterscreen, fluorescence read-out; IC50, µM; hit rate 49% among 780; AID 651564; in the data active = IC50 below about 80 µM
A number is an active result. This is a sample that favours compounds with a hit; in the whole collection about 3% have one here.

`O=[N+]([O-])c1cnccc1Nc1ccccc1` gave MPTP block inactive, iPSC survival up inactive, UBC13 inh inactive, Apaf-1 inh inactive, MIN6 prolif inactive and Granule exo inh inactive.
For CCCc1cc(=O)[nH]c(SCC(=O)N2CC3(C)CC2CC(C)(C)C3)n1 (stereo not drawn) the results were MPTP block inactive, iPSC survival up inactive, UBC13 inh inactive, Apaf-1 inh inactive, MIN6 prolif inactive and Granule exo inh inactive.
`CCCn1c(=O)[nH]c(=O)c2c1nc(-c1ccc(OC(F)F)c(OC)c1)n2CCOC` gave MPTP block 80, iPSC survival up inactive, UBC13 inh inactive, Apaf-1 inh inactive, MIN6 prolif inactive, Granule exo inh inactive, Rh123 counter inactive, MPTP abs DR inactive and MPTP cs DR inactive.
For CN1CCN(CCCC(=O)c2ccc(C3CCCC3)cc2)CC1 the results were MPTP block 79, iPSC survival up inactive, UBC13 inh inactive, Apaf-1 inh inactive, MIN6 prolif inactive, Granule exo inh inactive, Rh123 counter inactive, MPTP abs DR 5.9 and MPTP cs DR 19.
For CCOC(=O)/C(=C\c1ccccc1)C(=O)c1cc(C(C)=O)c(Nc2ccccc2)s1 the results were MPTP block inactive, iPSC survival up inactive, UBC13 inh inactive, Apaf-1 inh inactive, MIN6 prolif inactive and Granule exo inh inactive.
CCOc1ccccc1NC(=O)CSc1nnc(-c2cccnc2)o1 was read as MPTP block inactive, iPSC survival up inactive, UBC13 inh inactive, Apaf-1 inh inactive, MIN6 prolif inactive and Granule exo inh inactive.
For CN(C)CCCN(C(=O)COc1ccc(Cl)cc1)c1nc2cc3c(cc2s1)OCCO3 the results were MPTP block 87, iPSC survival up inactive, UBC13 inh inactive, Apaf-1 inh inactive, MIN6 prolif inactive, Granule exo inh inactive, Rh123 counter inactive, MPTP abs DR 4.3 and MPTP cs DR 74.
Screening O=C(CCn1c(=S)[nH]c2ccccc2c1=O)NCCc1ccccc1 returned MPTP block inactive, iPSC survival up inactive, UBC13 inh inactive, Apaf-1 inh inactive, MIN6 prolif inactive and Granule exo inh inactive.
`CC(C)(C)c1ccc(C2CC2C(=O)N/N=C\c2ccc[nH]2)cc1` (stereo not drawn) gave MPTP block 105, iPSC survival up inactive, UBC13 inh inactive, Apaf-1 inh inactive, MIN6 prolif inactive, Granule exo inh inactive and Rh123 counter 98.
Screening CC(C)(C)NC(=O)Cn1nc(C(F)(F)F)c2c1CCCC2 returned MPTP block inactive, iPSC survival up inactive, UBC13 inh inactive, Apaf-1 inh inactive, MIN6 prolif inactive and Granule exo inh inactive.
CCc1ccc(Nc2cc(C(=O)NCCCN3CCOCC3)c3ccccc3n2)cc1 was read as MPTP block 52, iPSC survival up inactive, UBC13 inh inactive, Apaf-1 inh inactive, MIN6 prolif inactive, Granule exo inh inactive, Rh123 counter inactive, MPTP abs DR inactive and MPTP cs DR inactive.
COc1ccc(NS(=O)(=O)c2ccc(N3CCCCC3)c(N)c2)cc1 was read as MPTP block 90, iPSC survival up inactive, UBC13 inh inactive, Apaf-1 inh inactive, MIN6 prolif inactive, Granule exo inh inactive and Rh123 counter 87.
For O=C(Cc1ccc(Cl)cc1)NC1CCCN(Cc2ccccc2F)C1 (stereo not drawn) the results were MPTP block inactive, iPSC survival up inactive, UBC13 inh inactive, Apaf-1 inh inactive, MIN6 prolif inactive and Granule exo inh inactive.
Cc1ccc(C)c(NC(=O)c2ccccc2NS(=O)(=O)c2cc([N+](=O)[O-])ccc2C)c1 was read as MPTP block 92, iPSC survival up inactive, UBC13 inh inactive, Apaf-1 inh inactive, MIN6 prolif inactive, Granule exo inh inactive and Rh123 counter 58.
`CCOC(=O)c1sc(NC(=O)c2cccc(S(=O)(=O)N3c4ccccc4CC3C)c2)cc1C` (stereo not drawn) gave MPTP block 56, iPSC survival up inactive, UBC13 inh inactive, Apaf-1 inh inactive, MIN6 prolif inactive, Granule exo inh inactive and Rh123 counter 38.
`COC(=O)c1cc(NC(=O)c2cc(-c3ccc(C(F)(F)F)cc3)oc2C(F)(F)F)ccc1N1CCOCC1` gave MPTP block 88, iPSC survival up inactive, UBC13 inh inactive, Apaf-1 inh inactive, MIN6 prolif inactive, Granule exo inh inactive and Rh123 counter 69.
Screening CCOc1ccc(N(C)S(=O)(=O)c2ccc(-c3cc(C)no3)s2)cc1 returned MPTP block inactive, iPSC survival up inactive, UBC13 inh inactive, Apaf-1 inh inactive, MIN6 prolif inactive and Granule exo inh inactive.
Screening N/C(=N\OC(=O)Nc1ccc(Cl)cc1)c1ncc(C(F)(F)F)cc1Cl returned MPTP block 56.1, iPSC survival up inactive, UBC13 inh inactive, Apaf-1 inh inactive, MIN6 prolif inactive, Granule exo inh inactive and Rh123 counter 112.7.
Screening CCCCC/C=N/NC(=O)c1[nH]c2ccc([N+](=O)[O-])cc2c1C returned MPTP block 76, iPSC survival up inactive, UBC13 inh inactive, Apaf-1 inh inactive, MIN6 prolif inactive, Granule exo inh inactive and Rh123 counter 73.
CCN(Cc1ccccc1)C(=O)CN1C(=O)COc2ccc(S(=O)(=O)NC3CCCC3)cc21 was read as MPTP block inactive, iPSC survival up inactive, UBC13 inh inactive, Apaf-1 inh inactive, MIN6 prolif inactive and Granule exo inh inactive.
`c1ccc(Cc2ccc(OCCCNC3CCCC3)cc2)cc1` gave UBC13 inh inactive, Apaf-1 inh inactive and MIN6 prolif inactive.
Cc1ccc(S(=O)(=O)NCc2ccccc2)cc1C(=O)N1CCN(S(=O)(=O)c2ccccc2F)CC1 was read as MPTP block inactive, iPSC survival up inactive and Granule exo inh inactive.
For O=[N+]([O-])c1ccc(N/N=C2\CC3CC=CC23)c([N+](=O)[O-])c1 (stereo not drawn) the results were MPTP block 92, iPSC survival up inactive, UBC13 inh inactive, Apaf-1 inh inactive, MIN6 prolif inactive, Granule exo inh inactive and Rh123 counter 75.
COc1ccc(C(C)(O)c2nc(-c3ccc(N(C)C)cc3)cs2)cc1 (stereo not drawn) was read as MPTP block inactive, iPSC survival up inactive and Granule exo inh inactive.
COc1cc(N)ccc1Nc1c2ccccc2nc2ccccc12 was read as MPTP block inactive, iPSC survival up inactive and Granule exo inh inactive.
Screening c1ccc(CC[C@@H]2CC[C@@H](CCc3ccccc3)N2)cc1 returned MPTP block 68.9, iPSC survival up inactive, UBC13 inh inactive, Apaf-1 inh inactive, MIN6 prolif inactive, Granule exo inh inactive, Rh123 counter inactive, MPTP abs DR 10.2 and MPTP cs DR inactive.
CN1CCN(NC(=O)c2cc(-c3ccc(Br)s3)nc3ccccc23)CC1 was read as MPTP block 82, iPSC survival up inactive, UBC13 inh inactive, Apaf-1 inh inactive, MIN6 prolif inactive, Granule exo inh inactive, Rh123 counter inactive, MPTP abs DR 15 and MPTP cs DR inactive.
